Published values from different studies.
Each line is one published result; the experiments were not run side by side.
SLC6A2: Sodium-dependent noradrenaline transporter (SLC6A2, Homo sapiens, UniProt P23975)
CES2: Cocaine esterase (CES2, Homo sapiens, UniProt O00748)
FPR1: fMet-Leu-Phe receptor (FPR1, Homo sapiens, UniProt P21462)
WD repeat-containing protein 91: WD repeat-containing protein 91 (Homo sapiens, UniProt A4D1P6)
Oprk1: Kappa-type opioid receptor (Oprk1, Mus musculus, UniProt P33534)

CCOC(=O)[C@@]12C[C@@H]1[C@@H](n1ccc3c(NCCCCCc4ccccc4)nc(C#Cc4ccccc4)nc31)[C@H](O)[C@@H]2O — Ki (SLC6A2; ligand displacement, radioligand): 0.47 µM
COc1cc([C@@H]2c3cc4c(cc3[C@@H](O[C@@H]3O[C@@H]5CO[C@@H](C)O[C@H]5[C@H](O)[C@H]3O)[C@H]3COC(=O)[C@H]23)OCO4)cc(OC)c1O — IC50 (CES2; enzyme activity, inhibitor, fluorescence; with preincubation): > 100 µM
O=C(CCNC(=O)CNC(=O)CC(c1ccccc1)(c1ccccc1)c1ccccc1)NC[C@H]1CCCN(Cc2ccc(F)cc2)C1 — IC50 (Muscarinic acetylcholine receptor M5 (CHRM5, Homo sapiens, UniProt P08912); ligand displacement, radioligand; cell membranes): 19.4 µM
N#Cc1ccc(C[C@H](Nc2nnc(-c3cccc(Br)c3)s2)C(=O)N2CCc3ccccc32)cc1 — EC50 (FPR1; calcium signal, agonist): 32.9 µM
CNC(=O)[C@@]12C[C@@H]1[C@@H](n1cnc3c(NCc4cccc(Cl)c4)nc(C#Cc4ccc(Cl)s4)nc31)[C@H](O)[C@@H]2O — Ki (SLC6A2; ligand displacement, radioligand): 2.3 µM
CCn1c(=O)[nH]c2cc(C(=O)NC(c3ccc(F)cc3)c3cnn(C)c3)ccc2c1=O (stereo not shown) — Kd (WD repeat-containing protein 91; binding, SPR): 3 µM
COc1cc2c(cc1OC)C(=O)/C(=C/c1ccc(C)c(C)c1)C2 — IC50 (CES2; enzyme activity, inhibitor, fluorescence; with preincubation): > 100 µM
CCOC(=O)[C@@]12C[C@@H]1[C@@H](n1cnc3c(NCCCCCCc4ccccc4)nc(C#Cc4ccc(Cl)s4)nc31)[C@H](O)[C@@H]2O — Ki (SLC6A2; ligand displacement, radioligand): 5.4 µM
N#Cc1ccc(C[C@H](Nc2nnc(-c3cccc(F)c3)o2)C(=O)N2CCc3ccccc32)cc1 — EC50 (FPR1; calcium signal, agonist): 30.2 µM
COc1cc2c(cc1OC)C(=O)/C(=C/c1ccc(O)cc1)C2 — IC50 (CES2; enzyme activity, inhibitor, fluorescence; with preincubation): 1.89 µM
CC(C)[C@@H](CN1CCc2ccccc2C1)NC(=O)c1ccc(F)cc1 — Ki (Oprk1; ligand displacement, radioligand): 36.2 µM
CCOC(=O)[C@@]12C[C@@H]1[C@@H](n1cnc3c(NCc4cccc(Cl)c4)nc(C#Cc4ccc(Cl)s4)nc31)[C@H](O)[C@@H]2O — Ki (SLC6A2; ligand displacement, radioligand): 1.2 µM
CNc1nc(N[C@@H]2CCc3c(C#N)cccc32)cc(-c2cccc(N3CCCC3)c2)n1 — Kd (WD repeat-containing protein 91; binding, SPR): 1 µM
CC(C)[C@@H](CN1CCc2ccccc2C1)NC(=O)c1cccc(-c2cccc(C#N)c2)c1 — Ki (Oprk1; ligand displacement, radioligand): 2.14 µM
CNC(=O)[C@@]12C[C@@H]1[C@@H](n1cnc3c(Nc4ccccc4)nc(C#Cc4ccc(Cl)s4)nc31)[C@H](O)[C@@H]2O — Ki (SLC6A2; ligand displacement, radioligand): 2.5 µM
COc1cc2c(cc1OC)C(=O)/C(=C/c1ccc(C)cc1Cl)C2 — IC50 (CES2; enzyme activity, inhibitor, fluorescence; with preincubation): > 100 µM
CC(C)[C@@H](CN1CCc2ccccc2C1)NC(=O)c1c(Cl)cncc1Cl — Ki (Oprk1; ligand displacement, radioligand): 39.7 µM
O=C1NC(=O)C(c2ccccc2)(c2ccccc2)N1 — IC50 (CES2; enzyme activity, inhibitor, fluorescence; with preincubation): > 100 µM
CCOC(=O)[C@@]12C[C@@H]1[C@@H](n1cnc3c(NCCCCCCc4ccccc4)nc(I)nc31)[C@H](O)[C@@H]2O — Ki (SLC6A2; ligand displacement, radioligand): 5.4 µM
N#Cc1ccc(C[C@H](NC(=O)c2cc3ccc(F)cc3[nH]2)C(=O)N2CCc3ccccc32)cc1 — EC50 (FPR1; calcium signal, agonist): 23.1 µM
O=c1cc(-c2ccc(O)cc2)oc2cc(O)cc(O)c12 — Kd (NACHT, LRR and PYD domains-containing protein 3 (NLRP3, Homo sapiens, UniProt Q96P20); binding, SPR): 18.7 µM
COc1cc(Nc2c(C#N)cnc3cc(OCCCN4CCN(C)CC4)c(OC)cc23)c(Cl)cc1Cl — IC50 (CES2; enzyme activity, inhibitor, fluorescence; with preincubation): 22 µM
CCCC[C@H](NC(C)=O)C(=O)N[C@H]1CC(=O)NCCCC[C@@H](C(=O)N[C@@H](C(=O)N2CCC[C@@H]2C(N)=O)C(C)C)NC(=O)[C@H](Cc2c[nH]c3ccccc23)NC(=O)[C@H](CCCN=C(N)N)NC(=O)[C@@H](Cc2ccc3ccccc3c2)NC(=O)[C@@H]2CCCN2C1=O — EC50 (Melanocortin receptor 4 (MC4R, Homo sapiens, UniProt P32245); cAMP, agonist): > 1 µM
CC(C)[C@@H](CN1CCc2ccccc2C1)NC(=O)c1ccc([N+](=O)[O-])s1 — Ki (Oprk1; ligand displacement, radioligand): 9.06 µM
OC[C@@]12C[C@@H]1[C@@H](n1cnc3c(NCCCCCCc4ccccc4)nc(I)nc31)[C@H](O)[C@@H]2O — Ki (SLC6A2; ligand displacement, radioligand): 1.4 µM
CCc1ccccc1/C=C1\Cc2cc(OC)c(OC)cc2C1=O — IC50 (CES2; enzyme activity, inhibitor, fluorescence; with preincubation): 1.48 µM
CCOC(=O)[C@@]12C[C@@H]1[C@@H](n1cnc3c(NC4CC4)nc(C#Cc4ccc(Cl)s4)nc31)[C@H](O)[C@@H]2O — Ki (SLC6A2; ligand displacement, radioligand): 3.7 µM
COc1cc2c(cc1OC)C(=O)/C(=C/c1cccc3ccccc13)C2 — IC50 (CES2; enzyme activity, inhibitor, fluorescence; with preincubation): 15.3 µM
